b-catenin transl – beta-catenin nuclear translocation modulation; 190,000 compounds, 0.3% hits; nuclear translocation activity, % at 5 µM; AID 1665; HeLa beta-catenin nuclear translocation, immunofluorescence imaging;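 active = nuclear translocation activity above 50% at 5 µM, with a well cell count of 50 or more; inconclusive = wells under 50 cells across six images, flagged as toxic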;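 also: per-cell ratio of nuclear to cytoplasmic median beta-catenin stain intensity; plate controls were DMSO negative control for no effect and GSK-3 inhibitor IX positive control for full effect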
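assay system = human HeLa cells, endogenous beta-catenin | times = compound treatment 24 h, 37°C, 5% CO2 | detection = Anti-beta-catenin immunofluorescence on PFA-fixed, Triton-permeabilized cells, DAPI nuclei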
MT stabilizer – microtubule stabilizers in HeLa cells. HeLa tubulin immunostaining HCS, 24 h; share of cells brighter than vehicle mean+2SD. % tubulin-high responders, % at 10 µM. 200,000 compounds, 0.83% hits. AID 2205;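 active = plate Z-score above 3 for both tubulin-high and condensed-nucleus cell shares, with cell loss under 80%, at 10 µM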;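 also: anti alpha tubulin signal scored within the nucleus-defined area of each cell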
Ins promoter up – MIN6 insulin promoter up-regulation. AID 1625. 190,000 compounds, 0.3% hits. z-score at 5 µM. MIN6 insulin promoter-GFP reporter, high-content imaging; stronger effect = higher value;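 active = z-score above 3 at 5 µM with at least 500 cells counted in the well; inconclusive = wells under 500 cells, flagged as cytotoxic or low count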
Autophagy HCS – autophagy modulation, high-content screen; MEF GFP-LC3 puncta imaging; test concentration mostly 10 µM; calls only at 10 µM (by protocol); 190,000 compounds, 0.98% hits;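 active = percentage of spot-positive cells more than 3 SD above its plate mean, without a fluorescence outlier flag or 80% toxicity; inconclusive = no clear call, values can overlap the other calls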;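 also: spot-positive cell cutoff set from DMSO-treated cells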
Furin inhibitor – human furin inhibition; inhibition, % at 20 µM or 30 µM; purified furin, fluorogenic substrate cleavage; P09958; 220,000 compounds, 0.061% hits; in the data active = inhibition above about 25%
Target sequence (P09958 108-714 limits assumed): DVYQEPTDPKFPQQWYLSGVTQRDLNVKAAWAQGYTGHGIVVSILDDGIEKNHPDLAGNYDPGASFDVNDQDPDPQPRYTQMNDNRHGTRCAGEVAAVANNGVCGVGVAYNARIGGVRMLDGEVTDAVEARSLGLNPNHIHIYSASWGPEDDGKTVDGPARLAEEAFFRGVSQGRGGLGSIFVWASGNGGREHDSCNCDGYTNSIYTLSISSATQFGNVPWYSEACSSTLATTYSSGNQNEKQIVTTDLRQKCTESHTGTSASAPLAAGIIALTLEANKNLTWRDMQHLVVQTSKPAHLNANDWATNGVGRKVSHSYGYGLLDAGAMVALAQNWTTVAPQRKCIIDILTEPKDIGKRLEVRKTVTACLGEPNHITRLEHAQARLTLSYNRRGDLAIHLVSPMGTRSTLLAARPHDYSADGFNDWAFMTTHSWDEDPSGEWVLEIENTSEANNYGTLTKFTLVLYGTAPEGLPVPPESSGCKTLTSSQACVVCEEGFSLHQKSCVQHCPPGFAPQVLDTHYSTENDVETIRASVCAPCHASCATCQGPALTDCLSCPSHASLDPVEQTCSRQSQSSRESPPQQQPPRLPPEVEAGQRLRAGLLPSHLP
HSV replic up – increases HSV replication in cells; HSV replication augmentation in cells, fold increase; 220,000 compounds, 0.005% hits; maximum fold increase; in the data active = maximum fold increase above about 1.5; inconclusive = no clear call, values can overlap the other calls; tested in PC3 cells
An asterisk follows results filed as active; i = inactive; ? = inconclusive; · = no result shown; + = active, no number. Compounds with a hit are over-represented: about 1.9% of the library has one in this group of screens.

SMILES	b-catenin transl	MT stabilizer	Ins promoter up	Autophagy HCS	Furin inhibitor	HSV replic up
N#C/C(=C\C1=C(N2CCOCC2)C(=C/c2cccc([N+](=O)[O-])c2)/CC1)C(=O)Nc1ccccc1F	3	i	3.1*	+	-29	?
Nc1c(C(=O)Nc2nccs2)sc2nc(-c3cccs3)cc(C(F)(F)F)c12	-2	3	·	+	-2	·
NCCc1c(-c2ccccc2)n(-c2ccccc2)c2ccccc12	30	10	·	i	-18	i
Oc1cc(NCc2cccnc2)ccc1-c1nc2ccccc2o1	2	2	2.5	+	-17	i
CCOc1ncccc1C(=O)OCc1ccc(Cl)cc1	0	3	-0.36	i	-13	i
CC(C)=CCC12Oc3cc(O)ccc3C1(O)Oc1cc3c(c(O)c1C2=O)C=CC(C)(C)O3 (centres undefined)	·	·	·	·	·	i
CCOc1ccc(NC(=O)C2=C(C)C(=O)OC23CCC(C)CC3)cc1 (centres undefined)	·	3	?	i	-24	i
COc1ccc(NS(=O)(=O)c2cc(C)ccc2C)cc1	0	59*	-0.02	i	-21	i
COC(=O)c1c(NC(=O)CC2Sc3ccc(C(F)(F)F)cc3NC2=O)sc(C)c1C (centres undefined)	-1	2	-0.52	i	-17	i
CC(=O)Nc1ncc(Cc2cc(Cl)ccc2Cl)s1	1	3	-0.13	+	-13	i
O=C(NCCOc1ccccc1Cl)C(=O)c1c[nH]c2ccccc12	0	3	-0.28	i	-23	i
COC(=O)CSC1=C(C#N)C(c2ccccc2)CC(=O)N1 (centres undefined)	·	9	0.44	i	-11	i
Cc1ccc(S(=O)(=O)C(C#N)c2nc3ccccc3nc2N2CCC(C)CC2)cc1 (centres undefined)	-2	3	3.8*	i	-13	i
COc1cnc(SCc2c(Cl)cccc2Cl)nc1Cl	·	1	·	+	-8	i
CCc1ccc(CN2C(=O)c3ccccc3C2C(=O)NCc2cccnc2)cc1 (centres undefined)	-1	1	-0.1	i	-17	i
Cc1ccc(CNC(=O)CSCc2ccccc2)cc1	1	3	-0.07	+	-29	i
Cn1ncc(Cl)c1C(=O)Nc1cccc(Cl)c1	-1	2	·	i	30*	i
COc1ccc(C(=O)NC(=S)Nc2cccc(S(=O)(=O)N3CCOCC3)c2)cc1	0	22*	-0.73	i	-19	i
Cc1ccccc1-c1ccc(/C=C2/SC(N3CCOCC3)=NC2=O)o1	0	·	-0.35	·	-2	i
CCOC(=O)c1oc2ccc(S(=O)(=O)n3nc(-c4ccc(OC)cc4)cc3N)cc2c1C	1	13*	·	i	-28	·
O=C(NC1CCCCCC1)c1c2c(nc3ccccc13)CCN(Cc1ccccc1)C2	-3	3	-0.6	i	-17	i
O=C(NC(=S)NCCN1CCOCC1)c1ccc(Cl)cc1Cl	2	4	-1.4	i	-17	i
COc1ccc(/C=C2\SC(=N)N(c3nccs3)C2=O)cc1OC	1	5	-0.86	i	1	i
CCC/C=C(\CCC)C(NC(=O)c1ccc(C(F)(F)F)cc1)c1ccccc1 (centres undefined)	·	·	·	·	·	i
COc1cc(CNc2ccc(N3CCCC3)cc2)cc(Cl)c1OC	3	16*	0.36	i	-6	i
SMILES	b-catenin transl	MT stabilizer	Ins promoter up	Autophagy HCS	Furin inhibitor	HSV replic up
c1ccc2c(-c3csc(-c4ccncc4)n3)c[nH]c2c1	1	4	·	+	-24	i
Cc1ccc(C(=O)CSc2nnc3c4ccccc4nc(C(C)(C)C)n23)cc1	0	26*	-0.16	i	-11	i
COc1ccc(N(C)C(=O)c2ccc3nc(-c4ccccc4)c(-c4ccccc4)nc3c2)cc1	-1	25*	-0.23	i	-14	i
CCc1cccc(CC)c1N(COC)C(=O)Cn1ccccc1=N	-3	4	0.97	+	-21	i
COc1cccc(NC(=O)C(Cc2ccccc2)n2cccc2)c1 (centres undefined)	-1	·	-0.68	·	-29	i
CCOC(=O)CSC1=C(C#N)C(c2ccccc2OC)CC(=O)N1 (centres undefined)	1	21*	0.86	i	-30	i
CSc1nc2sc3c(c2c(=O)[nH]1)CCC(C)C3 (centres undefined)	3	2	·	i	-35	i
Cc1ccc(CO/N=C\Cc2snc(Sc3ncc(C(F)(F)F)cc3Cl)c2C#N)cc1	·	3	-0.28	i	-22	i
Cc1nc2c(C)cccc2cc1C(=O)N/N=C/c1cccc([N+](=O)[O-])c1	0	20*	0.04	i	-20	i
Cn1c(=O)[nH]c(=O)c2c1nc(Br)n2CCCSc1nc2ccccc2o1	·	25*	-0.04	i	-14	i
COc1ccc2nc(SCC(=O)Nc3c(C)cccc3C)[nH]c2c1	0	2	3.3*	i	-11	i
CCn1ncc(/C=N\NC(=O)c2cc(-c3ccc(C)cc3C)nc3ccccc23)c1C	-3	44*	0.27	i	-6	i
Cc1ccc(N=Cc2nc(/C=C/c3cccc([N+](=O)[O-])c3)oc2O)cc1	2	2	0.84	+	1	?
CCOc1cc(NC(=S)NCC2CCCO2)c(OCC)cc1NC(=O)c1cccc(F)c1 (centres undefined)	0	5	0.25	i	-21	i
Cc1nc2c(oc3ccccc32)c(=O)o1	2	2	4.2*	i	-14	·
O=Nc1c(-c2cccc([N+](=O)[O-])c2)nc2ncccn12	2	·	-1	·	0	i
N#C/C(=C/c1ccc(N2CCCCC2)o1)C(=O)Nc1ccc(Cl)cc1	-1	2	·	+	-18	?
O=C(N/N=C/C1=C(N2CCOCC2)C(=C\c2ccccc2)/CC1)Nc1ccccc1	3	4	-0.34	i	-14	i
CNS(=O)(=O)c1ccc(C(C)(C)C)cc1	0	1	0.3	i	-25	i
O=C(C1CCN(S(=O)(=O)N2CCC3(CC2)OCCO3)CC1)N1CCCCC1	-4	2	0.4	i	-24	i
Cc1ccc(C2C3CN(C(C)C)CC=C3C(C#N)=C(N)C2(C#N)C#N)cc1 (centres undefined)	·	·	10*	·	·	·
COc1ccc(N(C)S(=O)(=O)c2cccc3cccnc23)c(OC)c1	56*	55*	-0.51	i	-17	i
O=C(NC1CCCC1)c1cnn2c(C(F)(F)F)cc(-c3ccc4c(c3)OCO4)nc12	·	10	·	+	-23	i
COc1ccc(C2=CC(c3ccc(OC)c(OC)c3)n3nnnc3N2)c(OC)c1 (centres undefined)	1	3	-3	i	-6	i

Screening data: PubChem, several laboratories
